The values that follow come from ChEMBL document CHEMBL2062366, “Synthesis and biological evaluation of purpurealidin E-derived marine sponge metabolites: aplysamine-2, aplyzanzine A, and suberedamines A and B” (2012).

In brackets after ≈: the same amount, converted by molar mass. Activity calls are given as the source filed them. No cut-off for these calls is given here.

Holding throughout (format): functional
The test system of assay [1] is Mycobacterium tuberculosis. Nature of the assay: Antimycobacterial activity against Mycobacterium tuberculosis H37Rv after 2 weeks by spot culture growth inhibition assay. The method in brief:
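H37Rv grown as standing culture in 7H9 + 10% ADC + 0.05% Tween-80 to McFarland 1, checked for contamination on blood agar. Culture diluted to 10³ cfu/mL; 10 μL spotted onto 7H10 agar + 10% OADC with compound, 37 °C, 2 weeks. Controls: DMSO (negative), isoniazid (positive). MIC = lowest concentration with no growth.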

Assay [2] has as its system Bacillus subtilis. Description: Antibacterial activity against Bacillus subtilis NCTC 9372 after 24 hrs. Particulars: NCTC 9372, 24 h. In a few lines:
(§1)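 Agar dilution in Isosensitest agar at final compound levels of 128–1 μg/mL, from 10 mg/mL DMSO stocks. Solvent-only control plates covered the same DMSO range. Strains were pre-grown overnight on Columbia agar at 37 °C and multipoint-inoculated at 10 000 cfu/spot. Plates were read after 24 h at 37 °C. MIC was taken as the lowest concentration giving no visible growth, with tests repeated on a separate occasion.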

Assay [3] relates to Staphylococcus epidermidis. Description: Antibacterial activity against Staphylococcus epidermidis NCTC 11047 after 24 hrs. The following applies: NCTC 11047, 24 h. The method in brief: as §1
In assay [4] the test system is Candida albicans. Nature of the assay: Antifungal activity against Candida albicans ATCC 90028 after 24 hrs. Particulars: ATCC 90028, 24 h. In a few lines: as §1
The subject of assay [5] is Staphylococcus aureus. Description: Antibacterial activity against methicillin-resistant Staphylococcus aureus NCTC 11939 after 24 hrs. Particulars: NCTC 11939, 24 h. In a few lines: (§2)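 Agar dilution on Isosensitest agar with final 128−1 μg/mL compound from DMSO solution; DMSO-only control plates. Strains pre-grown overnight on Columbia agar at 37 °C, suspended in sterile water, diluted to give 10 000 cfu per spot. Incubated 37 °C, 24 h. MIC = lowest concentration completely inhibiting visible growth; repeated on a separate occasion.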

Assay [6] relates to Nakaseomyces glabratus. Description: Antifungal activity against Candida glabrata NCPF 9725 after 24 hrs. Particulars: NCPF 9725, 24 h. The method in brief: as §1
The test system of assay [7] is Streptococcus pyogenes. Description: Antibacterial activity against Streptococcus pyogenes NCTC 8306 after 24 hrs. Particulars: NCTC 8306, 24 h. In a few lines: as §1
Assay [8] deals with Escherichia coli. Nature of the assay: Antibacterial activity against Escherichia coli NCTC 10418 after 24 hrs. Particulars: NCTC 10418, 24 h. The method in brief:
as §1

Assay [9] has as its system Enterococcus faecalis. Description: Antibacterial activity against Enterococcus faecalis NCTC 775 after 24 hrs. Particulars: NCTC 775, 24 h. In a few lines: as §1
The subject of assay [10] is Staphylococcus aureus. Nature of the assay: Antibacterial activity against Staphylococcus aureus NCTC 6571 after 24 hrs. The following applies: NCTC 6571, 24 h. The method in brief: as §2
Assay [11] relates to Listeria monocytogenes. Description: Antibacterial activity against Listeria monocytogenes NCTC 11994 after 24 hrs. Particulars: NCTC 11994, 24 h. In a few lines:
as §1

Assay [12] relates to Enterococcus faecium. Description: Antibacterial activity against Enterococcus faecium NCTC 7171 after 24 hrs. The following applies: NCTC 7171, 24 h. The method in brief: as §1
Assay [13] is described as follows: Growth inhibition of human NCI60 cells after 48 hrs by sulforhodamine B assay. The following applies: NCI60, 48 h. The method in brief: (§3)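 Run at the NCI Developmental Therapeutics Program under the standard DTP NCI60 protocol. Total cell protein was measured by sulforhodamine B staining at time 0 and after 48 h exposure. GI50, the concentration giving a 50% reduction of growth, was estimated from dose–response curves.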
(In general: The SRB assay estimates cell density from bound dye.)

Assay [14] concerns K562. Nature of the assay: Growth inhibition of human K562 cells after 48 hrs by sulforhodamine B assay. Particulars: K562, 48 h, pooled result: one value given for 6 cell lines, strains, targets or settings. In a few lines:
as §3

For `COc1ccc(C[C@H](N)C(=O)NCCc2cc(Br)c(OCCCN(C)C)c(Br)c2)cc1Br` [SUBEREDAMINE A], the figures for the MIC in assay [1] (336 h), in assay [2] and in [3] were 50 µg/mL (≈ 78.6 µM), 64 µg/mL (≈ 101 µM) and 64 µg/mL (≈ 101 µM), respectively.

In the case of `COc1c(Br)cc(C[C@@H](C(=O)NCCc2cc(Br)c(OCCCN(C)C)c(Br)c2)N(C)C)cc1Br` [APLYZANZINE A], the MIC (usually the lowest concentration found to suppress growth) was determined as 25 µg/mL (≈ 33.6 µM) in [1] (336 h); 64 µg/mL (≈ 86.1 µM) in assay [4]; 16 µg/mL (≈ 21.5 µM) in assay [2]; 32 µg/mL (≈ 43.1 µM) in [5]; 64 µg/mL (≈ 86.1 µM) in assay [6]; 16 µg/mL (≈ 21.5 µM) in assay [3]. Further, the MIC is 16 µg/mL (≈ 21.5 µM) in [7]; 32 µg/mL (≈ 43.1 µM) in assay [8]; 32 µg/mL (≈ 43.1 µM) in assay [9]; 32 µg/mL (≈ 43.1 µM) in [10]; 32 µg/mL (≈ 43.1 µM) in assay [11]; 32 µg/mL (≈ 43.1 µM) in assay [12].

As to `CN[C@@H](Cc1ccc(OC)c(Br)c1)C(=O)NCCc1cc(Br)c(OCCCN(C)C)c(Br)c1` [SUBEREDAMINE B], the MIC in [1] (336 h) was determined as 40 µg/mL (≈ 61.5 µM). For the same molecule, the GI50 is 5.47 µM in [13] (read-out: GI50) and 4.79 µM in [13] (read-out: pGI50 (converted)).

As for `CNC(Cc1cc(Br)c(OC)c(Br)c1)C(=O)NCCCOc1c(Br)cc(CCN(C)C)cc1Br.Cl` (centres undefined) [ANOMOIAN A], the MIC in assay [1] (336 h) was found to be 25 µg/mL; in assay [2], 32 µg/mL; in [5] it was 64 µg/mL; in assay [3] it was 64 µg/mL; in [7], 64 µg/mL; in assay [8] it was 64 µg/mL. The minimal inhibitory concentration (MIC) in assay [10], in assay [11] and in assay [12] was 64 µg/mL in each case.

As for `CN[C@@H](Cc1cc(Br)c(OC)c(Br)c1)C(=O)NCCc1cc(Br)c(OCCCN(C)C)c(Br)c1`, the values for the GI50 in [14] (read-out: GI50) and in assay [14] (read-out: pGI50 (converted)) were 2.17 µM and 4.79 µM, respectively.

As to `COc1ccc(C/C(=N\O)C(=O)NCCc2cc(Br)c(OCCCN(C)C)c(Br)c2)cc1Br`, the MIC amounted to 25 µg/mL (≈ 38.4 µM) in assay [1] (336 h); 32 µg/mL (≈ 49.2 µM) in [2]; 64 µg/mL (≈ 98.4 µM) in [5]; 64 µg/mL (≈ 98.4 µM) in assay [3]; 32 µg/mL (≈ 49.2 µM) in assay [7]; 64 µg/mL (≈ 98.4 µM) in [9]. The results for the minimum inhibitory concentration (MIC) in assay [10], in assay [11] and in [12] were 32 µg/mL (≈ 49.2 µM), 64 µg/mL (≈ 98.4 µM) and 64 µg/mL (≈ 98.4 µM), respectively.

Consider `CN(C)CCCOc1c(Br)cc(CCN)cc1Br`, for which the MIC result in assay [1] was “inactive”.
